From ChEMBL document CHEMBL1138673, “Bulky nonproteinogenic amino acids permit the design of very small and effective cationic antibacterial peptides” (2004)
Values after ≈ are worked out from the molar mass of the structure shown. Square brackets hold non-standard residues; d marks the D form. Peptide text beside a SMILES is read from it. * marks the point of attachment. Phe(4-tBu) = CC(C)(C)c1ccc(C[C@H](N)C(=O)O)cc1; Bip = N[C@@H](Cc1ccc(-c2ccccc2)cc1)C(=O)O; tBuAla = CC(C)(C)C[C@H](N)C(=O)O; Cha = N[C@@H](CC1CCCCC1)C(=O)O; Tle = CC(C)(C)[C@H](N)C(=O)O; NHBn = c1ccc(CN*)cc1; OBn = c1ccc(CO*)cc1

Assays:
[1] = system: Escherichia coli; assay: Minimum inhibitory concentration against Escherichia coli; assay type: functional
Outline: (§1)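 E. coli ATCC 25922 or S. aureus ATCC 25923 grown to exponential phase in 2% Bacto Peptone water. Standard broth microdilution, inoculum 2 × 10^6 cfu/mL, in 1% Bacto Peptone water, overnight incubation at 37 °C. MIC read after incubation. Each peptide run in parallel from at least three independent dilutions, with gentamicin as internal standard.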

[2] = system: Staphylococcus aureus; assay: Minimum inhibitory concentration against Staphylococcus aureus; assay type: functional; outline: as §1

## NC(N)=NCCC[C@H](NC(=O)[C@@H](N)Cc1ccc(-c2ccccc2)cc1)C(=O)OCc1ccc(-c2ccccc2)cc1
[1]
  MIC: 50 µg/mL (≈ 88.7 µM)
[2]
  MIC: 5 µg/mL (≈ 8.87 µM)

## CC(C)NC(=O)[C@H](CCCN=C(N)N)NC(=O)[C@@H](N)Cc1c(C(C)(C)C)[nH]c2c(C(C)(C)C)cc(C(C)(C)C)cc12
[1]
  MIC: 50 µg/mL (≈ 87.7 µM)
[2]
  MIC: 7.5 µg/mL (≈ 13.2 µM)

## C[C@H](N)C(=O)N[C@@H](CCCN=C(N)N)C(=O)OCc1ccc(-c2ccccc2)cc1
[1]
  MIC: 300 µg/mL (≈ 729 µM)
[2]
  MIC: 100 µg/mL (≈ 243 µM)

## NCCCC[C@H](N)CN[C@@H](Cc1c[nH]c2ccccc12)C(=O)OCc1ccccc1
[1]
  MIC: > 300 µg/mL
[2]
  MIC: 150 µg/mL (≈ 367 µM)

## NC(N)=NCCC[C@H](NC(=O)[C@@H](N)Cc1ccccc1)C(=O)OCc1ccc(-c2ccccc2)cc1
[1]
  MIC: 100 µg/mL (≈ 205 µM)
[2]
  MIC: 12.5 µg/mL (≈ 25.6 µM)

## CC(C)(C)c1cc(C(C)(C)C)c2[nH]c(C(C)(C)C)c(C[C@H](N)C(=O)N[C@@H](CCCNC(=N)N)C(=O)NCc3ccccc3)c2c1
[1]
  MIC: 10 µg/mL (≈ 16.2 µM)
[2]
  MIC: 2.5 µg/mL (≈ 4.05 µM)

## CC(C)(C)c1cc(C(C)(C)C)c2[nH]c(C(C)(C)C)c(C[C@H](N)C(=O)N[C@@H](CCCNC(=N)N)C(N)=O)c2c1
[1]
  MIC: > 150 µg/mL
[2]
  MIC: 15 µg/mL (≈ 28.4 µM)

## COC(=O)[C@H](CCCNC(=N)N)NC(=O)[C@@H](N)Cc1c(C(C)(C)C)[nH]c2c(C(C)(C)C)cc(C(C)(C)C)cc12
[1]
  MIC: 30 µg/mL (≈ 55.3 µM)
[2]
  MIC: 5 µg/mL (≈ 9.21 µM)

## NC(N)=NCCC[C@H](NC(=O)[C@@H](N)Cc1c2ccccc2cc2ccccc12)C(=O)NCc1ccccc1
[1]
  MIC: 150 µg/mL (≈ 294 µM)
[2]
  MIC: 20 µg/mL (≈ 39.2 µM)

## NCCCC[C@H](N)C(=O)N[C@@H](Cc1c[nH]c2ccccc12)C(=O)OCc1ccccc1 (H-Lys-Trp-OBn)
[1]
  MIC: > 200 µg/mL
[2]
  MIC: 75 µg/mL (≈ 178 µM)

## NCCCC[C@H](N)C(=O)N[C@H](Cc1c[nH]c2ccccc12)C(=O)OCc1ccccc1 (H-Lys-[dW]-OBn)
[1]
  MIC: > 200 µg/mL
[2]
  MIC: 50 µg/mL (≈ 118 µM)

## NC(N)=NCCC[C@H](NC(=O)[C@@H](N)Cc1c[nH]c2ccccc12)C(=O)NCc1ccccc1 (H-Trp-Arg-NHBn)
[1]
  MIC: > 300 µg/mL
[2]
  MIC: 100 µg/mL (≈ 222 µM)

## NC(N)=NCCC[C@H](NC(=O)[C@@H](N)Cc1ccc(-c2ccccc2)cc1)C(=O)NCc1ccccc1 (H-[Bip]-Arg-NHBn)
[1]
  MIC: > 50 µg/mL
[2]
  MIC: 15 µg/mL (≈ 30.8 µM)

## NC(N)=NCCC[C@H](NC(=O)[C@@H](N)Cc1ccc(-c2ccccc2)cc1)C(=O)OCc1ccccc1 (H-[Bip]-Arg-OBn)
[1]
  MIC: 150 µg/mL (≈ 308 µM)
[2]
  MIC: 5 µg/mL (≈ 10.3 µM)

## COC(=O)[C@H](CCCN=C(N)N)NC(=O)[C@@H](N)Cc1ccc(-c2ccccc2)cc1 (H-[Bip]-Arg-OMe)
[1]
  MIC: > 300 µg/mL
[2]
  MIC: 150 µg/mL (≈ 365 µM)

## NC(N)=NCCC[C@H](NC(=O)[C@@H](N)CC1CCCCC1)C(=O)OCc1ccccc1 (H-[Cha]-Arg-OBn)
[1]
  MIC: > 300 µg/mL
[2]
  MIC: 100 µg/mL (≈ 239 µM)

## CC(C)(C)c1ccc(C[C@H](N)C(=O)N[C@@H](CCCN=C(N)N)C(=O)OCc2ccccc2)cc1 (H-[Phe(4-tBu)]-Arg-OBn)
[1]
  MIC: 200 µg/mL (≈ 428 µM)
[2]
  MIC: 25 µg/mL (≈ 53.5 µM)

## COC(=O)[C@H](CCCN=C(N)N)NC(=O)[C@@H](N)Cc1ccc(C(C)(C)C)cc1 (H-[Phe(4-tBu)]-Arg-OMe)
[1]
  MIC: > 300 µg/mL
[2]
  MIC: > 300 µg/mL

## CC(C)(C)[C@H](N)C(=O)N[C@@H](CCCN=C(N)N)C(=O)OCc1ccccc1 (H-[Tle]-Arg-OBn)
[1]
  MIC: > 300 µg/mL
[2]
  MIC: > 300 µg/mL

## CC(C)(C)C[C@H](N)C(=O)N[C@@H](CCCN=C(N)N)C(=O)OCc1ccccc1 (H-[tBuAla]-Arg-OBn)
[1]
  MIC: > 300 µg/mL
[2]
  MIC: > 300 µg/mL
